Bioassay records as filed in PubChem BioAssay.
A selection: hits, their analogues and other compounds. The true share with any hit is near 1.7%.
SUMO1-SIM PPI – modulators of SUMO1 protein-protein interactions, primary screen, biochemical, uHTS; Small ubiquitin-related modifier 1 (Homo sapiens), P63165; SUMO1 binding to a labelled peptide, TR-FRET, 1 h; inhibition, % at 20 µM; 0.33% of 360,000 active; in the data active means inhibition above about 37%
Target sequence (P63165 whole entry, looked up): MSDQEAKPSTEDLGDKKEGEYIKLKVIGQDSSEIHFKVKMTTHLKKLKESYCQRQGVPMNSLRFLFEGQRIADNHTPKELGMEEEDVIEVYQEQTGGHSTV
STEP block – STEP phosphatase inhibitors, primary screen, biochemical, fluorescence intensity, uHTS; Tyrosine-protein phosphatase non-receptor type 5 (Homo sapiens), P54829; recombinant STEP, OMFP fluorogenic substrate; inhibition, % at 20 µM; 0.25% of 360,000 active;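 active means inhibition at 20 µM, scaled per plate between control wells, above about 37%, limit read from the data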;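 further: 0% = DMSO with enzyme and substrate and 100% = substrate only without enzyme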
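Also added – OMFP at 25 µM · Test system – STEP tyrosine phosphatase · Technique – FITC-channel fluorescence of OMFP product · Schedule – 20 min at room temperature, dark · Evaluation – control-normalized % inhibition with plate pattern correction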
DNMT1 inh – human DNMT1 methyltransferase inhibitors, primary screen, biochemical, molecular beacon, fluorescence, HinP1I cleavage, uHTS. DNA (cytosine-5)-methyltransferase 1 (Homo sapiens), P26358. inhibition (reported as % activation of signal), % at 10 µM. 0.83% of 360,000 active. AID 588458, 2011; in the data active means inhibition above about 50%
Scp1 inh – Scp-1 phosphatase inhibitors, primary screen, biochemical, colorimetric, uHTS | Carboxy-terminal domain RNA polymerase II polypeptide A small phosphatase 1 (Homo … | Recombinant Scp1, phosphopeptide, malachite green phosphate absorbance | inhibition, % at 20 µM | 0.88% of 340,000 active | AID 493091, 2011;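 active means inhibition above about 50% at 20 µM, limit read from the data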;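 further: plate controls were DMSO wells with enzyme for no effect and wells lacking enzyme for full effect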
Target sequence (Q9GZU7 76-261 limits assumed): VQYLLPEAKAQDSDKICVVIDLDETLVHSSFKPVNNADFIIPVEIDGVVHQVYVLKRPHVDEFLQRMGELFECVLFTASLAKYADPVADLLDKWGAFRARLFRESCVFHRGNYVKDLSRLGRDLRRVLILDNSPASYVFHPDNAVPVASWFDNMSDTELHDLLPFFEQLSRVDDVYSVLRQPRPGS
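System: truncated SCP-1 phosphatase (76-261aa); medium: Tris acetate buffer pH 5.5 with MgCl2 and Tween-20; incubation: 45 min room-temperature reaction, 5 min colour, 30 min stabiliser; compound: single 20 µM dose, 1% DMSO; reagent: Phosphorylated 17-residue peptide substrate; read-out: % inhibition at 20 µM; technique: colorimetric free-phosphate detection, absorbance 630 nm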
LMPTP block – LMPTP phosphatase inhibitors, primary screen, biochemical, fluorescence intensity, uHTS | recombinant LMPTP-A, OMFP fluorogenic substrate | inhibition, % at 20 µM | 0.22% of 360,000 active | AID 651560, 2012;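 active means compounds that cut the enzyme signal by at least half of the control window in the single-dose screen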;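 further: plate controls were DMSO wells with enzyme plus substrate for no effect and substrate without enzyme for full effect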
Target sequence (P24666 whole entry, looked up): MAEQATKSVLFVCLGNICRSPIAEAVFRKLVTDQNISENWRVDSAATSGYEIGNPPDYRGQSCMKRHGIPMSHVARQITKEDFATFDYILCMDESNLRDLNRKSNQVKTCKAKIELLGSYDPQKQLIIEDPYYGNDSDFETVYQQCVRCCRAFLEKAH
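Test system: LMPTP-A phosphatase enzyme; input: 0.625 nM LMPTP-A final; reagent: OMFP substrate, 400 µM final; compound dosing: 20 µM single dose, 3% DMSO; incubation: 50 min dark incubation at room temperature; measured by: endpoint fluorescence intensity from OMFP dephosphorylation; measure: % inhibition relative to no-enzyme and uninhibited control wells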
DNMT1 inh conf – DNMT1 methyltransferase inhibitor retest, confirmation, biochemical, molecular beacon, fluorescence, single concentration; shares compounds with DNMT1 inh; DNMT1 molecular beacon HinP1I cleavage; inhibition, % at 10 µM; 8% of 2,300 active;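 active means average inhibition of at least 30% in the single-concentration confirmation test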
Beacon interf – counter-screen for DNMT1 inhibitors: spectral interference. 1% of 2,300 active. DNMT1 molecular beacon spectral interference counterscreen, fluorescence 485/520. shares compounds with DNMT1 inh. activation (fluorescence interference), % at 10 µM;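 active means activation of at least 30% at 10 µM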;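 further: DNMT1 catalytic domain with a HinP1I cleavage step and a FAM/dabcyl DNA beacon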
* = called active by the depositor; . = no result shown.

SMILES | SUMO1-SIM PPI | STEP block | DNMT1 inh | Scp1 inh | LMPTP block | DNMT1 inh conf | Beacon interf
Cc1cc(SCC(=O)N2CCCC2=O)nc2c(C)cccc12 | -2 | -1 | 80* | -4 | 1 | 3 | -1
CCC(C)CN1C(=O)CN(S(C)(=O)=O)CC1(C)C(=O)NCc1ccccc1 (centres undefined) | -2 | . | . | . | -1 | . | .
CCCN(CC(=O)Nc1ccccc1C)C(=O)c1ccc(COc2ccccc2)cc1 | 0 | 0 | 2 | -4 | 2 | . | .
O=[N+]([O-])c1cc(-c2ccccc2)cc([N+](=O)[O-])c1O | -33 | 9 | 4 | -2 | 2 | . | .
O=C(Cc1ccc([N+](=O)[O-])cc1)NCC1CCCO1 (centres undefined) | -10 | -2 | -3 | -7 | 0 | . | .
CC1(C(=O)NCc2cccs2)Cc2c(-c3ccccc3)ccnc2O1 (centres undefined) | 0 | -1 | -1 | . | 0 | . | .
COC(=O)CCCN1C(=O)c2cccc3cccc(c23)C1=O | -27 | 0 | 3 | -4 | -2 | . | .
COCCSc1ccccc1C(=O)N1CCCC(C)C1 (centres undefined) | 6 | 0 | 85* | -11 | 0 | 0 | 3
COc1ccccc1NC(=O)CSc1nnc2ccc(-c3ccccn3)nn12 | -26 | 0 | -1 | 4 | -1 | . | .
C/C(=N\NC(=O)c1ccc2c(c1)OCO2)c1ccc(O)cc1 | -6 | -2 | 81* | -12 | -1 | 26 | 4
CS(=O)(=O)Nc1ccc(-c2cnc3cccnn23)cc1 | -18 | -2 | 2 | . | 0 | . | .
CC(=O)NC(CC(=O)NC(C)c1ccc(Cl)cc1Cl)c1ccccc1 (centres undefined) | 1 | -1 | 68* | -4 | -1 | 0 | 2
COc1ccc(/C=C2\SC(=N)N(c3nccs3)C2=O)cc1OC | 9 | -3 | 0 | -3 | 1 | . | .
COc1ccc(C)cc1S(=O)(=O)Nc1ccc2c(c1)N(C(C)=O)CCC2 | 0 | -2 | 0 | 2 | -1 | . | .
CC1(C)C(=O)Nc2ccccc2N1C(=O)COc1cccnc1[N+](=O)[O-] | -9 | 2 | 58* | 16 | -1 | 5 | 2
COc1ccc(N2CCN(C(=O)COC(=O)c3cccc(OC)c3O)CC2)cc1 | 1 | 1 | 6 | -4 | -2 | . | .
CNc1cccccc1=S | 12 | 6 | 85* | 10 | 58* | 0 | 4
CCCNS(=O)(=O)c1ccc(NC(=O)Cc2cccs2)cc1 | -2 | 2 | -3 | -5 | -1 | . | .
Cc1cc2cc(CNC(=O)Cc3ccc([N+](=O)[O-])cc3)ccc2n1C | -17 | 1 | 56* | -6 | 17 | 1 | 8
CC(=O)Nc1ccc(S(=O)(=O)NCC(=O)OCC(=O)NCc2ccco2)cc1 | 4 | 2 | 7 | 2 | 0 | . | .
Cc1ccc(-c2cc(C(F)F)nc3sc4c(=O)[nH]cnc4c23)cc1 | -39 | -2 | 61* | -6 | -1 | 3 | 4
C=CCn1c(N)c(C(=O)OC(C)CC)c2nc3ccccc3nc21 (centres undefined) | 38 | 1 | 70* | 1 | 9 | 8 | 7
N=C1/C(=C\c2ccc(SCc3ccco3)o2)C(=O)N=C2SC=NN12 | 43* | 8 | 106* | 32 | 30 | 4 | 5
CCn1cnc2c1c(=O)n(Cc1cccc(Br)c1)c(=O)n2Cc1ccccc1 | 6 | 0 | 68* | -10 | 2 | 9 | 10
COc1ccc2oc(=O)c(C(=O)NCc3ccccc3)cc2c1 | -41 | -2 | 51* | -5 | 0 | 5 | 2
